# CSC inhib – blocks cancer stem cells; 1.1% of 300,000 active; cancer stem cell-like cells viability, luminescence; inhibition, % at 7.5 µM; in the data active = inhibition above about 75%; inconclusive = no clear call, values can overlap the other calls; tested in HMLE shEcad cells
# Calb FLC – C. albicans growth modulation with fluconazole | C. albicans CaCi-2 (fluconazole-resistant clinical isolate) + fluconazole, Alamar Blue growth, 48 h | growth inhibition, % (concentration not given with the values) | 0.57% of 300,000 active | AID 1979;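 active = growth inhibition above about 58% in most replicates, limit read from the data, passing the limit was not always enough; inconclusive = exactly half the replicates above a set limit; inactive = most replicates below a set limit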;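 also: all wells also contain fluconazole at 8 µg/ml as a sub-toxic cotreatment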
# T cruzi repl – blocks replication of Trypanosoma cruzi | 1.4% of 300,000 active | inhibition, % (no concentration beside the values) | T. cruzi beta-gal in NIH3T3, luminescence, 90 h | AID 1885;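 active = mean inhibition across valid replicates above about 55%, limit read from the data; inconclusive = mean below that limit but half or more replicates reach it; inactive = mean below it, under half of replicates reach it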;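 also: signal also drops with host cell toxicity which is not excluded here; higher percent means less beta-gal luminescence so fewer parasites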
#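 compound dosing = single 50 nL compound addition per well in DMSO | material = NIH/3T3 host cells with β-galactosidase reporter T. cruzi | input = 5,000 host fibroblasts per well | timing = ≥90 h infection period, 3 h prior cell attachment | read-out basis = percent inhibition of parasite-derived β-gal signal | detection = GalScreen β-gal luminescence, detergent lysis, 60 min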
# Mdm2 MdmX PPI – disrupts the human Mdm2-MdmX interaction | O15151+Q00987 | 3% of 330,000 active | SaOS-2 split-luciferase Mdm2/MdmX complementation, luminescence | inhibition, % at 8 µM | AID 485346;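 active = inhibition of at least 50% at 8 µM in the primary screen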
# Target sequence (O15151 whole entry, looked up): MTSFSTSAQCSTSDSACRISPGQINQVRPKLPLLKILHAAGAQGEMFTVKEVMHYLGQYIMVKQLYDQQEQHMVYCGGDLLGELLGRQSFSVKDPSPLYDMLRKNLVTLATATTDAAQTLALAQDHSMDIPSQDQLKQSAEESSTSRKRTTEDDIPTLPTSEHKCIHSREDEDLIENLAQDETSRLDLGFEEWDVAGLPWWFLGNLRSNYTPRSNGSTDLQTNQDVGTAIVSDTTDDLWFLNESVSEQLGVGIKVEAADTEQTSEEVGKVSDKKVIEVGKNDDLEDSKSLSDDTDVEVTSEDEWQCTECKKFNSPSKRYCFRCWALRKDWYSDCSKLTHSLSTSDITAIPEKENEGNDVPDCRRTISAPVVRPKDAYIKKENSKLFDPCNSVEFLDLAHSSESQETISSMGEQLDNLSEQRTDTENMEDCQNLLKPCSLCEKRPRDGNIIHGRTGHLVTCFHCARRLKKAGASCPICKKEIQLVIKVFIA
# Target sequence (Q00987 whole entry, looked up): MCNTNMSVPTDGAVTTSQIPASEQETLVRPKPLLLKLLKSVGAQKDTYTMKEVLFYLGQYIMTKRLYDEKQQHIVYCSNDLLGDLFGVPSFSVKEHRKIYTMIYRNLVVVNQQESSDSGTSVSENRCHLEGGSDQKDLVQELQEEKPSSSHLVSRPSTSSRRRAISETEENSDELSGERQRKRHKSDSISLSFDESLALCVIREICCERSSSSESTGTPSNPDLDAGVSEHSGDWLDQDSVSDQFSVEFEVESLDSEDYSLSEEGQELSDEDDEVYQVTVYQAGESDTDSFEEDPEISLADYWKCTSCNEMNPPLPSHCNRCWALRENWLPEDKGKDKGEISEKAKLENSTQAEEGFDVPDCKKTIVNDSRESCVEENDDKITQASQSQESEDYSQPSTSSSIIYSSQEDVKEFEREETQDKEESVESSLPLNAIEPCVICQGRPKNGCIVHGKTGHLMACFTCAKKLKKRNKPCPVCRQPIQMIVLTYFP
# SKKanGAS inh – SKKanGAS growth inhibition; S. pyogenes SKKanGAS, kanamycin growth, BacTiter-Glo, 6 h; inhibition, % at 7.5 µM; 1.3% of 300,000 active; AID 1662;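 active = mean replicate score, as percent of positive control median, at least 50; inconclusive = mean below 50 but one replicate at or above 50; inactive = mean and every replicate below 50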;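 also: strain carries kanamycin resistance gene driven by streptokinase promoter and grows in 40 µg/ml kanamycin; loss of luminescence reflects streptokinase promoter inhibition or plain growth inhibition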
# Beta cell apopt – blocks beta cell apoptosis. INS-1E cytokine-induced death, ATP luminescence, 48 h; percent of positive-control rescue, neutral wells zero. protection from apoptosis, % (no concentration beside the values). 0.8% of 300,000 active. AID 435005;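 active = Every replicate reaches about 75%, or at least half do and their mean reaches it too, limit read from the data; inconclusive = At least half of replicates reach the limit but their mean does not; inactive = Under half of replicates reach the limit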;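 also: higher means more ATP so stronger rescue from cytokine killing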
# Hits are given with their value; n = inactive; u = inconclusive; x = no result shown. Compounds with a hit are over-represented: about 5.7% of the library has one in this group of screens.
SMILES,CSC inhib,Calb FLC,T cruzi repl,Mdm2 MdmX PPI,SKKanGAS inh,Beta cell apopt
Cc1ccc(Cl)cc1N1CCN(CC(O)COC(C)C)CC1 (configuration not stated),n,n,n,n,n,n
COc1ccccc1C(=O)N/C(=N/c1nc(C)cc(C)n1)Nc1ccccc1,n,n,n,n,n,n
NC(=S)N/N=C\c1ccccc1OCc1ccccc1,n,n,55,n,n,n
CCCCN1CC(=O)N2[C@H]3c4cc(C)ccc4OC[C@@H]3[C@H](C(=O)OCC)[C@]2(C)C1=O,n,x,x,n,x,n
C=CCN1C(=O)c2ccc(C(=O)N(C)CC(=O)Nc3ccccc3C(F)(F)F)cc2C1=O,x,n,n,n,n,n
Cc1ccc(C(C)NC(=S)NC2CCCCC2)cc1C (configuration not stated),n,n,n,n,n,n
CCC(c1nnnn1C(C)(C)C)N(Cc1cccs1)Cc1cc2cc(C)c(C)cc2n2nnnc12 (configuration not stated),n,n,56,n,n,n
Cc1ccc(OCC(O)Cn2c(=N)n(CCN3CCOCC3)c3ccccc32)cc1 (configuration not stated),n,n,n,n,n,n
Cc1sc(NC(=O)Cc2ccc3c(c2)OCO3)nc1-c1ccc2c(c1)CCN2C(=O)c1ccc(F)cc1,n,n,n,n,n,n
Cc1ccnc(N(C(=O)Nc2ccccc2)C2=NCC(C)(C)S2)c1,n,n,n,n,n,n
CCC(=O)N(CCc1ccccc1)Cc1cc2cccc(C)c2[nH]c1=O,n,n,n,n,n,n
O=C(CS(=O)CC(=O)N(CC(=O)NC1CCCC1)c1ccccc1F)Nc1ccc(F)cc1 (configuration not stated),n,n,n,n,n,n
O=c1cc(Cl)[nH]c(=O)n1Cc1ccccc1,n,n,n,n,n,n
CCc1ccc2oc(-c3ccc(OC)cc3)cc(=Nc3c(C)n(C)n(-c4ccccc4)c3=O)c2c1,n,71,64,n,n,n
CCCCCCCCCCCCOC(=O)C[N+](C)(C)C,n,n,x,n,113,n
CC(=O)c1c(N2CCN(C(=O)c3ccco3)CC2)nc(=S)n(-c2ccccc2)c1C,n,n,n,n,n,n
COc1ccccc1CCC(=O)N(C)C1CCCN(Cc2ccccc2F)C1 (configuration not stated),n,n,n,n,n,x
CN1CCN(c2ccc(CNS(=O)(=O)c3ccc(Cl)cc3)cc2)CC1,n,n,n,n,n,n
O=c1c(Cl)c(Cl)cnn1Cc1nnc(-c2ccc(Cl)cc2)o1,x,n,60,x,n,x
Cc1nn(-c2ccccc2)c2sc(C(=O)O)cc12,n,n,n,n,n,n
COc1c(O)c(O)c2oc(-c3ccccc3)cc(=O)c2c1OC,n,n,n,n,n,x
O=C(Cc1ccc([N+](=O)[O-])cc1)Nc1ccc(O)cc1C(=O)O,n,n,n,n,n,n
O=C(N/N=C/c1ccco1)c1cc(-c2ccccc2)nc2ccccc12,n,n,n,n,n,n
O=C(COC(=O)c1ccc(Cl)nc1)Nc1ccc2c(c1)OCCO2,n,x,x,n,x,n
CC(C)=CCC/C(C)=C/Cc1c(O)ccc(C(=O)/C=C/c2ccc(O)cc2)c1O,121,n,n,n,106,n
SMILES,CSC inhib,Calb FLC,T cruzi repl,Mdm2 MdmX PPI,SKKanGAS inh,Beta cell apopt
C=C(C)C(=O)OCC(O)COc1ccc(C(C)(C)c2ccc(OCC(O)COC(=O)C(=C)C)cc2)cc1 (configuration not stated),n,x,n,n,n,104
CC(c1ccccc1)N1C(=O)c2ccc(C(=O)Nc3ccc(Br)cc3C(=O)O)cc2C1=O (configuration not stated),n,n,n,n,53,n
CC(C)(C)C(=O)Cn1c(=N)n(Cc2ccccc2Cl)c2ccccc21,x,n,57,n,n,n
Cc1ccc(S(=O)(=O)N(C)c2ccc(OCC(=O)Nc3cccc(-n4cnnn4)c3C)cc2)cc1,n,n,n,n,n,n
Cc1cc(NC(=O)CCSc2ccccc2)ccc1Br,n,n,n,n,n,n
COc1ccccc1N(C(=O)c1ccco1)C(C(=O)NC1CCCCC1)c1cc(OC)c(OC)c(OC)c1 (configuration not stated),n,n,n,n,n,n
COc1cccc(NC(=S)/C(=C(\[O-])c2cc(C)n(-c3ccccc3F)c2C)[n+]2ccc(N(C)C)cc2)c1,n,n,75.3,n,n,n
COc1nnc(-c2ccc(N3CCOCC3)c(NC(=O)C3CCCCC3)c2)c2ccccc12,n,n,n,n,n,n
O=C(CCc1ccccc1)NC(c1cccs1)c1cc(Cl)c2cccnc2c1O (configuration not stated),x,u,66,x,67,x
O=C(NCc1ccc(Cl)cc1)c1cccc2c1C(=O)N(CC1CCCO1)C2 (configuration not stated),x,n,n,n,n,n
CC(C)OCCCN(C)C1CCN(S(=O)(=O)c2csc(C(N)=O)c2)CC1,n,n,n,n,n,n
Cc1ccc(C(=O)NC(C)C2CC3CCC2C3)cc1 (configuration not stated),n,n,n,n,n,n
C#CCOCCOCCOCCNc1nc(N2CCN(C(=O)CCCCCCCCCCNC(=O)[C@H]([C@@H](C)CC)n3cc(CCCCN=C(N)N)nn3)CC2)nc(N2CCN(C(=O)CCCCCCCCCCNC(=O)[C@H]([C@@H](C)CC)n3cc(CCCCN=C(N)N)nn3)CC2)n1,n,x,x,n,x,99
Clc1ccc2[nH]cc(-c3nnnn3-c3ccc4ccccc4c3)c2c1,n,n,69,n,n,n
C=C1SC(Nc2c(C)cc(C)cc2C)=NC12CCCCC2,n,n,67,n,n,n
CCOc1ccc(NCC(=O)c2ccc(C)cc2)cc1,n,n,57,n,n,n
O=C(O)c1ccccc1N=Cc1c(O)n(-c2nccs2)c(=O)c2ccccc12,n,n,n,n,n,n
COc1ccc(C(c2c(O)ccc3ccccc23)N2CCOCC2)c(OC)c1 (configuration not stated),101,87,n,n,n,n
CC(=O)N1c2ccc(S(=O)(=O)NCCC(=O)Nc3ccc(C)c(F)c3)cc2CC1C (configuration not stated),n,n,n,n,n,n
CC(=O)OCC1=C(C(=O)O)N2C(=O)C(NC(=O)Cn3nc(C(F)F)c(Cl)c3C)C2SC1 (configuration not stated),n,n,n,n,109,n
Cc1cccc(CCNc2nc3ccccc3n3nnnc23)c1,n,n,n,n,n,n
Cc1ccc(S(=O)(=O)c2c(N)n(/N=C/c3ccco3)c3nc4ccccc4nc23)cc1,n,u,78,n,n,n
Cc1nnc(SCC2=C(C(=O)O)N3C(=O)C(NC(=O)c4cc(F)c(F)cc4Cl)C3SC2)s1 (configuration not stated),n,n,n,n,109,n
Cc1ccc(Nc2nc(N)nc(CN3CCc4ccccc4C3)n2)cc1,n,u,n,n,n,x
COc1ccc2ccc3c(c2c1)N=C[C@]1(O3)N(C)c2ccccc2C1(C)C,n,n,n,n,56,n
Cc1ccc(-n2nnnc2C(Cl)(Cl)c2nnnn2-c2ccc(C)cc2)cc1,n,103,63,n,n,n
CCCn1c(=N)n(CC(=O)c2ccc([N+](=O)[O-])cc2)c2ccccc21,n,99,n,n,n,n
CN(C)S(=O)(=O)c1ccc(C(=O)NC(=O)CSc2nncs2)cc1,n,x,x,n,x,n
O=C(/C=C/c1cccnc1)c1cc(F)ccc1O,n,n,n,n,n,n
